Measurements taken from ChEMBL document CHEMBL3853289, “Eucarobustols A-I, Conjugates of Sesquiterpenoids and Acylphloroglucinols from Eucalyptus robusta” (J Nat Prod, 2016).

Experiments:
[1] = Cytotoxicity against human HL60 cells assessed as reduction in cell viability after 72 hrs by MTT assay; type: functional, cell-based; details: HL-60, 72 h
Procedure, shortened: (§1)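 Cytotoxicity was tested against the HL-60 human leukemia and A-549 human lung adenocarcinoma lines, with adriamycin as the positive control. Potency was expressed as IC50.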

[2] = Cytotoxicity against human A549 cells assessed as reduction in cell viability incubated for 72 hrs by SRB assay; type: functional, cell-based; details: A549, 72 h; procedure, shortened: as §1
[3] = target: T1, Tyrosine-protein phosphatase non-receptor type 1 (Homo sapiens, UniProt P18031); test: Inhibition of PTP1B (unknown origin) using pNPP as substrate after 3 mins by colorimetric analysis
T1 sequence (P18031 whole entry): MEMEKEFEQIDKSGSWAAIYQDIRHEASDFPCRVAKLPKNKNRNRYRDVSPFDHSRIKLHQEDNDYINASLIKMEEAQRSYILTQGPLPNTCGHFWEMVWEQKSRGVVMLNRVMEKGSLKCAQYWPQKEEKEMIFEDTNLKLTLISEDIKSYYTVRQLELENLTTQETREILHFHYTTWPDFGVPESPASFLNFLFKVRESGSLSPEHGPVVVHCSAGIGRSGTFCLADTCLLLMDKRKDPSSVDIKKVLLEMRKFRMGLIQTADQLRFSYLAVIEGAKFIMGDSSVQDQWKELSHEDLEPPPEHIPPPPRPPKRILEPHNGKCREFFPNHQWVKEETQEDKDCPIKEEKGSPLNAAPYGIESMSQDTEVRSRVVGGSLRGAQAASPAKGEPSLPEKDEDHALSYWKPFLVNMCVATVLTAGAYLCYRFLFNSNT

What does the source list for CC(C)C[C@H](c1c(O)c(C=O)c(O)c(C=O)c1O)[C@@H]1CC[C@@](C)(O)[C@@H]2[C@@H]3[C@H](CC[C@]21C)C3(C)C?
IC50 [1]: > 10 µM; IC50 [2]: > 10 µM

For CC(C)CC(c1c(O)c(C=O)c(O)c(C=O)c1O)[C@@]1(C)CC[C@H]2C1=C[C@H](C(C)(C)O)CC[C@H]2C (some centres not stated), which IC50 [1] is on record?
The IC50 was greater than 10 µM.

What about the IC50 [2] of the same compound?
Its IC50 is greater than 10 µM.

Which results are given for CC(C)CC(c1c(O)c(C=O)c(O)c(C=O)c1O)C1CC[C@@H](C)C2=C[C@H](C(C)(C)O)CC[C@]21C (some centres not stated)?
IC50 [1]: > 10 µM; IC50 [2]: > 10 µM

What does the source list for CC(C)CC(=O)c1c(O)c(C=O)c(O)c(C[C@@]2(C)CC[C@H]3C2=C[C@H](C(C)(C)O)CC[C@H]3C)c1O?
IC50 [3]: 4.3 µM; IC50 [1]: > 10 µM; IC50 [2]: > 10 µM

For CC(C)C[C@@H](c1c(O)c(C=O)c(O)c(C=O)c1O)[C@@]1(C)CC=C2[C@H](C)CC[C@@H]3[C@H]([C@@H]21)C3(C)C, which IC50 [3] is on record?
Its IC50 is 1.8 µM.

What about the IC50 [1] of the same compound?
Its IC50 is greater than 10 µM.

What about the IC50 [2] of the same compound?
The IC50 was greater than 10 µM.

Which IC50 [3] does the source give for CC(C)C[C@H](c1c(O)c(C=O)c(O)c(C=O)c1O)[C@@]1(C)CC=C2[C@H](C)CC[C@@H]3[C@H]([C@@H]21)C3(C)C here?
Its IC50 is 3 µM.

And the IC50 [1]?
The IC50 was greater than 10 µM.

And the IC50 [2]?
Its IC50 is greater than 10 µM.

Which results are given for CC(C)C[C@@H](c1c(O)c(C=O)c(O)c(C=O)c1O)[C@@]1(C)CCC2=C1[C@H]1[C@@H](CC[C@H]2C)C1(C)C?
IC50 [3]: 1.6 µM; IC50 [1]: > 10 µM; IC50 [2]: > 10 µM

Which IC50 [3] does the source give for CC(C)C[C@H](c1c(O)c(C=O)c(O)c(C=O)c1O)[C@H]1CC[C@@H](C)[C@@]2(C)C1=CC[C@@H]1[C@H]2C1(C)C here?
Its IC50 is 1.3 µM.

For CC(C)C[C@@H](c1c(O)c(C=O)c(O)c(C=O)c1O)[C@H]1CC[C@@H](C)[C@@]2(C)C1=CC[C@@H]1[C@H]2C1(C)C, which IC50 [3] is on record?
The IC50 was 4.3 µM.

Which IC50 [1] does the source give for CC(C)C[C@H](c1c(O)c(C=O)c(O)c(C=O)c1O)[C@@]1(C)CC[C@@H]2[C@@H]1[C@H]1[C@@H](CC[C@@]2(C)O)C1(C)C [MACROCARPAL B] here?
The IC50 was greater than 10 µM.

And the IC50 [2]?
The IC50 was greater than 10 µM.

Which IC50 [1] does the source give for CC(C)C[C@H](c1c(O)c(C=O)c(O)c(C=O)c1O)[C@@]1(C)CC[C@H]2C1=C[C@H](C(C)(C)O)CC[C@H]2C here?
Its IC50 is greater than 10 µM.

What about the IC50 [2] of the same compound?
The IC50 was greater than 10 µM.

What does the source list for CC(=O)CC[C@@H]1[C@H]([C@H]2C(=O)CC[C@]2(C)[C@H](CC(C)C)c2c(O)c(C=O)c(O)c(C=O)c2O)C1(C)C?
IC50 [1]: > 10 µM; IC50 [2]: > 10 µM

What does the source list for CC(C)C[C@@H](c1c(O)c(C=O)c(O)c(C=O)c1O)[C@@]1(C)CC[C@@H]2[C@@H]1[C@H]1[C@@H](CC[C@@]2(C)O)C1(C)C [MACROCARPAL A]?
IC50 [1]: > 10 µM; IC50 [2]: > 10 µM

For C=C1CC[C@@H]2[C@H]([C@H]3[C@H]1CC[C@]3(C)[C@@H](CC(C)C)c1c(O)c(C=O)c(O)c(C=O)c1O)C2(C)C [MACROCARPAL C], which IC50 [1] is on record?
The IC50 was greater than 10 µM.

What about the IC50 [2] of the same compound?
The IC50 was greater than 10 µM.

Which results are given for CC(C)C[C@@H](c1c(O)c(C=O)c(O)c(C=O)c1O)[C@@]1(C)CC[C@@H]2[C@@H]1[C@H]1[C@@H](CC[C@]2(C)O)C1(C)C?
IC50 [3]: 5.6 µM; IC50 [1]: > 10 µM; IC50 [2]: > 10 µM

Which IC50 [3] does the source give for CC1=C2CC[C@](C)([C@@H](CC(C)C)c3c(O)c(C=O)c(O)c(C=O)c3O)[C@H]2[C@H]2[C@@H](CC1)C2(C)C here?
Its IC50 is 4.5 µM.

And the IC50 [1]?
The IC50 was greater than 10 µM.

What about the IC50 [2] of the same compound?
The IC50 was greater than 10 µM.

Which IC50 [3] does the source give for CO[C@]1(C)CC[C@@H]2[C@H]([C@H]3[C@H]1CC[C@]3(C)[C@@H](CC(C)C)c1c(O)c(C=O)c(O)c(C=O)c1O)C2(C)C here?
Its IC50 is 4.1 µM.

What about the IC50 [1] of the same compound?
Its IC50 is greater than 10 µM.

What about the IC50 [2] of the same compound?
Its IC50 is greater than 10 µM.

For C=C(C)[C@@H]1C=C2[C@@H](C)CC[C@@H]([C@@H](CC(C)C)c3c(O)c(C=O)c(O)c(C=O)c3O)[C@]2(C)CC1, which IC50 [3] is on record?
Its IC50 is 2.9 µM.

Which results are given for CC(C)C[C@@H](c1c(O)c(C=O)c(O)c(C=O)c1O)[C@@H]1CC[C@@](C)(O)[C@@H]2[C@@H]3[C@H](CC[C@]21C)C3(C)C?
IC50 [1]: > 10 µM; IC50 [2]: > 10 µM
